Laboratory results as given in ChEMBL document CHEMBL1135743 (J Med Chem, 2002).

Legend:
Adenosine receptor A2a [1] = molecular target: T1, Adenosine receptor A2a (Homo sapiens, UniProt P29274); assay: Displacement of [3H]ZM-241,385 from CHO cell membrane expressing human Adenosine A2A receptor; type: cell membranes
How it was run: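 Membranes from CHO cells expressing human A2A, with adenosine deaminase 2 IU/mL added. Incubation used 2.0 nM (final) [3H]ZM241385 in 50 mM Tris/HCl pH 7.4 for 2 h at 25 °C. Nonspecific binding was set with 100 µM CPA. GF/B filtration, four ice-cold washes, scintillation counting. Ligands were dissolved in DMSO stocks.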

Adenosine receptor A1 = molecular target: T2, Adenosine receptor A1 (Homo sapiens, UniProt P30542); assay: Displacement of [3H]DPCPX from CHO cell membrane expressing human Adenosine A1 receptor; type: cell membranes
T2 sequence (P30542 whole entry): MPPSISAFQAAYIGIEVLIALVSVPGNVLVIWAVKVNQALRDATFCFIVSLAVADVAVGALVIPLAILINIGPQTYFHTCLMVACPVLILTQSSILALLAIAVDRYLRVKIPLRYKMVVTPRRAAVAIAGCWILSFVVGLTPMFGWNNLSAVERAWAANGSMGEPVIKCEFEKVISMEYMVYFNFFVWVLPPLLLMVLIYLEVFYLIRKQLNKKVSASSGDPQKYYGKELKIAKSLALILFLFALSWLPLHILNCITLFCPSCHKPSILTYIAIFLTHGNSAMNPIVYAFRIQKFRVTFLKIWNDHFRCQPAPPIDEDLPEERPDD

Adenosine receptor A3 = molecular target: T3, Adenosine receptor A3 (Homo sapiens, UniProt P0DMS8); assay: Ability to displace [125I]- AB-MECA from HEK 293 cell membrane expressing the human Adenosine A3 receptor; type: cell membranes, HEK293
T3 sequence (P0DMS8 whole entry): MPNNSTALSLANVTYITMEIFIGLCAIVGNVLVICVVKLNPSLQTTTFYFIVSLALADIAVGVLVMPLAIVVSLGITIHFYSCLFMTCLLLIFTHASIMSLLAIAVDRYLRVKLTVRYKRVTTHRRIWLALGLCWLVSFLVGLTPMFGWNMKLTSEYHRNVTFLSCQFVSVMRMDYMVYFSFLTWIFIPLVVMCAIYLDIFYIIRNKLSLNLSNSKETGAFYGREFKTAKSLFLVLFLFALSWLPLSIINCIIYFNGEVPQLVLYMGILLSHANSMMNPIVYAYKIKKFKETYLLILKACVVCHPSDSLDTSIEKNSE

[2] = molecular target: T4, Adenosine receptor A1 (Homo sapiens) (UniProt P30542); assay: Displacement of [3H]- DPCPX from CHO cell membrane expressing human Adenosine A1 receptor; type: cell membranes
T4 sequence (whole entry): T2 sequence (P30542 whole entry)
How it was run: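 Membranes from CHO cells stably expressing human A1, resuspended in 50 mM Tris/HCl pH 7.4 with adenosine deaminase 2 IU/mL. Incubated with 1.6 nM (final) [3H]DPCPX in 50 mM Tris/HCl pH 7.4 for 1 h at 25 °C. Nonspecific binding was set with 10 µM CPA. Filtration over GF/B, three ice-cold washes, then liquid scintillation counting. Ligand stocks were in DMSO.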

Adenosine receptor A2a [3] = molecular target: T1, Adenosine receptor A2a; assay: Ability to displace [3H]- ZM-241385 from CHO cell membrane expressing the human Adenosine A2A receptor at a concentration of 10 uM; type: cell membranes
[4] = molecular target: T4, Adenosine receptor A1 (Homo sapiens); assay: Ability to displace [3H]- DPCPX from CHO cell membrane expressing the human Adenosine A1 receptor at a concentration of 10 uM; type: cell membranes
[5] = molecular target: T5, Adenosine receptor A3 (Homo sapiens) (UniProt P0DMS8); assay: Displacement of [125I]AB-MECA from HEK293 cell membrane expressing human Adenosine A3 receptor at 10 uM; type: cell membranes
T5 sequence (whole entry): T3 sequence (P0DMS8 whole entry)

Adenosine receptor A2a [6] = molecular target: T1, Adenosine receptor A2a; assay: Displace [3H]ZM-241385 from CHO cell membrane expressing human Adenosine A2A receptor at 10 uM; type: cell membranes
[7] = molecular target: T4, Adenosine receptor A1 (Homo sapiens); assay: Displacement of [3H]DPCPX from CHO cell membrane expressing human Adenosine A1 receptor at 10 uM; type: cell membranes

T1 sequence (P29274 whole entry): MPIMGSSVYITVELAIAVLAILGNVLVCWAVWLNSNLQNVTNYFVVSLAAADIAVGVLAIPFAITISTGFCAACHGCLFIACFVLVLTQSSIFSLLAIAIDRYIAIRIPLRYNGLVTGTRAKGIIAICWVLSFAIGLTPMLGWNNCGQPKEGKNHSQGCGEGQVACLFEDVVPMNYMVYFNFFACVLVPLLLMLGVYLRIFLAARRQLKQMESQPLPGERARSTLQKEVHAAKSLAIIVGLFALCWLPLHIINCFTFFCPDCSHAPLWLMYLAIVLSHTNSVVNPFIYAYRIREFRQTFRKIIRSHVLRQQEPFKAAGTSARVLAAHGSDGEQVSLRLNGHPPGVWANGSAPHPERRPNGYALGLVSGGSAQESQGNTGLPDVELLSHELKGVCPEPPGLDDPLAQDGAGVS

| Ki (Adenosine receptor A2a [1]) [nM] | Ki (Adenosine receptor A1) [nM] | Ki (Adenosine receptor A3) [nM] | Displacement (Adenosine receptor A2a [3]) [%] | Displacement [4] [%] | Compound | further results |
| --- | --- | --- | --- | --- | --- | --- |
| 161 | 42 | 5 | – | – | C=CCn1c(=O)c2c(nc3ccccn32)n(Cc2ccccc2)c1=O | – |
| 96 | 124 | 14 | – | – | C#CCn1c(=O)c2c(nc3ccccn32)n(Cc2ccccc2)c1=O | – |
| – | – | 114 | 22 | – | O=c1c2c(nc3ccccn32)n(Cc2ccccc2)c(=O)n1CC1CCCCC1 | Displacement [2]: 21% |
| – | – | 200 | 0 | 11 | O=c1[nH]c(=O)n(Cc2ccccc2)c2nc3cc(-c4ccccc4)ccn3c12 | – |
| – | – | 370 | 32 | 47 | O=c1[nH]c(=O)n(Cc2ccccc2)c2nc3ccccn3c12 | – |
| – | – | – | 8 | 25 | CCCn1c(=O)c2c(nc3cc(-c4ccccc4)ccn32)n(Cc2ccccc2)c1=O | – |
| 25800 | – | 77 | – | 20 | O=c1c2c(nc3ccccn32)n(Cc2ccccc2)c(=O)n1Cc1ccccc1 | – |
| – | 83 | 8.3 | 40 | – | CCCn1c(=O)c2c(nc3ccccn32)n(Cc2ccc(OC)cc2)c1=O | – |
| 385 | 1460 | 950 | – | – | CCCn1c(=O)c2c(nc3cc(C(C)(C)C)ccn32)n(Cc2ccccc2)c1=O | – |
| – | – | 210 | 10 | 49 | COc1ccn2c(c1)nc1c2c(=O)[nH]c(=O)n1Cc1ccccc1 | – |
| – | 179 | 10 | 44 | – | CCCn1c(=O)c2c(nc3cc(OC)ccn32)n(Cc2ccccc2)c1=O | – |
| 242 | – | 4.2 | – | 40.9 | O=c1c2c(nc3ccccn32)n(Cc2ccccc2)c(=O)n1CC1CC1 | – |
| 584 | 325 | 36 | – | – | CCn1c(=O)c2c(nc3ccccn32)n(Cc2ccccc2)c1=O | – |
| – | – | 213 | 16 | 25 | COc1ccc(Cn2c(=O)c3c(nc4ccccn43)n(Cc3ccccc3)c2=O)cc1 | – |
| 119 | – | – | – | – | CCCn1c(=O)c2c(nc3ccccn32)n(Cc2ccccc2)c1=O | – |
| – | 28 | 6.3 | 40 | – | CC(C)Cn1c(=O)c2c(nc3ccccn32)n(Cc2ccccc2)c1=O | – |
| – | – | – | 11 | 7 | NCCCn1c(=O)c2c(nc3ccccn32)n(Cc2ccccc2)c1=O | Displacement [5]: 6% |
| – | – | 1130 | – | – | COC(=O)/C=C/Cn1c(=O)c2c(nc3ccccn32)n(Cc2ccccc2)c1=O | Displacement (Adenosine receptor A2a [6]): 12%; Displacement [7]: 1% |
| – | – | 68 | 35 | 44 | CCCn1c(=O)c2c(nc3ccccn32)n(Cc2cccc(C)c2)c1=O | – |
| – | – | 555 | 23 | 53 | CC(C)(C)c1ccn2c(c1)nc1c2c(=O)[nH]c(=O)n1Cc1ccccc1 | – |
| – | 2100 | 3020 | – | – | CCCn1c(=O)c2c(nc3ccccn32)n(C)c1=O | Displacement (Adenosine receptor A2a [6]): 49% |
